Key:
[1] = Tmax in pulmonary tuberculosis patient at 400 mg/kg, po once daily for 7 days by liquid chromatography-MS/MS analysis; type: ADME, organism-based; design: dose 400 mg/kg, route oral; settings: human, in vivo
Procedure, shortened: (§1)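 Treatment-naïve smear-positive pulmonary TB patients, hospitalized; 7-day oral once-daily monotherapy, directly observed, within 30 min after breakfast. Heparinized plasma taken predose and 1, 2, 3, 4, 5, 6, 8, 12 and 24 h postdose on day 7, plus predose on days 5 and 6. Parent drug and N-monodesmethyl metabolite measured by validated LC-MS/MS. Noncompartmental parameters; AUC0-24 by linear trapezoidal rule.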

[2] = AUC (0 to 24 hrs) in pulmonary tuberculosis patient at 100 […], po once daily for 7 days by liquid chromatography-MS/MS analysis; type: ADME, organism-based; design: time < 24 hr, dose 100 mg/kg, route oral; settings: human, plasma
Procedure, shortened: (§2)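 Treatment-naïve, sputum smear-positive patients, hospitalized, took the drug orally once daily under direct observation within 30 min after breakfast. On day 7, heparinized plasma was drawn predose and at 1, 2, 3, 4, 5, 6, 8, 12 and 24 h for parent drug and M2 metabolite. Levels were measured by validated LC-MS/MS, and AUC0-24 was calculated noncompartmentally by the linear trapezoidal rule.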

[3] = test system: Mycobacterium tuberculosis; assay: Bactericidal activity against Mycobacterium tuberculosis in pulmonary tuberculosis patient assessed as reduction in sputum bacterial count at 400 mg/kg, po once daily measured after 7 days; type: functional
Procedure, shortened: (§3)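 Hospitalized treatment-naïve smear-positive patients took oral doses once daily, observed, after breakfast. Sputum was pooled over 16 h overnight at baseline, after each of the 7 dosing days, and on the night after the first standard-therapy dose. Sputum was stirred, digested with dithiothreitol for 20 min at room temperature, and diluted 10-fold. Dilutions were plated in quadruplicate on selective 7H11 agar and counted after 3-4 weeks at 37°C at 20-200 colonies. The read-out was change in log10 CFU/ml from baseline, with a count of 0 set to log 0.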

[4] = test system: Mycobacterium tuberculosis; assay: Bactericidal activity against Mycobacterium tuberculosis in pulmonary tuberculosis patient assessed as reduction in sputum bacterial count at 100 […], po once daily measured after 2 days; type: functional; procedure, shortened: as §3
[5] = test system: Mycobacterium tuberculosis; assay: Bactericidal activity against Mycobacterium tuberculosis in pulmonary tuberculosis patient assessed as reduction in sputum bacterial count at 100 […], po once daily measured after 6 days; type: functional; procedure, shortened: as §3
Homo sapiens [6] = assay: Steady-state plasma concentration in pulmonary tuberculosis patient at 400 mg/kg, po once daily for 7 days by liquid chromatography-MS/MS analysis; type: ADME, organism-based; design: dose 400 mg/kg, route oral; settings: in vivo, 168 h; procedure, shortened: as §1
[7] = Cmax in pulmonary tuberculosis patient at 100 […], po once daily for 7 days by liquid chromatography-MS/MS analysis; type: ADME, organism-based; design: dose 100 mg/kg, route oral; settings: human, in vivo; procedure, shortened: as §1
[8] = test system: Mycobacterium tuberculosis; assay: Bactericidal activity against Mycobacterium tuberculosis in pulmonary tuberculosis patient assessed as reduction in sputum bacterial count at 400 mg/kg, po once daily measured after 6 days; type: functional; procedure, shortened: as §3
Homo sapiens [9] = assay: Toxicity in pulmonary tuberculosis patient assessed as hemoptysis at 400 mg/kg, po once daily; type: organism-based; design: dose 400 mg/kg, route oral; settings: in vivo
[10] = Tmax in pulmonary tuberculosis patient at 100 […], po once daily for 7 days by liquid chromatography-MS/MS analysis; type: ADME, organism-based; design: dose 100 mg/kg, route oral; settings: human, in vivo; procedure, shortened: as §1
Homo sapiens [11] = assay: Steady-state plasma concentration in pulmonary tuberculosis patient at 25 mg/kg, po once daily for 7 days by liquid chromatography-MS/MS analysis; type: ADME, organism-based; design: dose 25 mg/kg, route oral; settings: in vivo, 168 h; procedure, shortened: as §1
[12] = test system: Mycobacterium tuberculosis; assay: Bactericidal activity against Mycobacterium tuberculosis in pulmonary tuberculosis patient assessed as reduction in sputum bacterial count at 25 […], po once daily measured after 3 days; type: functional; procedure, shortened: as §3
[13] = AUC (0 to 24 hrs) in pulmonary tuberculosis patient at 400 mg/kg, po once daily for 7 days by liquid chromatography-MS/MS analysis; type: ADME, organism-based; design: time < 24 hr, dose 400 mg/kg, route oral; settings: human, plasma; procedure, shortened: as §2
[14] = Cmax in pulmonary tuberculosis patient at 25 mg/kg, po once daily for 7 days by liquid chromatography-MS/MS analysis; type: ADME, organism-based; design: dose 25 mg/kg, route oral; settings: human, in vivo; procedure, shortened: as §1
[15] = test system: Mycobacterium tuberculosis; assay: Bactericidal activity against Mycobacterium tuberculosis in pulmonary tuberculosis patient assessed as reduction in sputum bacterial count at 400 […], po once daily measured after 1 day; type: functional; procedure, shortened: as §3
[16] = test system: Mycobacterium tuberculosis; assay: Bactericidal activity against Mycobacterium tuberculosis in pulmonary tuberculosis patient assessed as reduction in sputum bacterial count at 25 mg/kg, po once daily measured after 6 days; type: functional; procedure, shortened: as §3
[17] = test system: Mycobacterium tuberculosis; assay: Bactericidal activity against Mycobacterium tuberculosis in pulmonary tuberculosis patient assessed as reduction in sputum bacterial count at 100 […], po once daily measured on day 8 after starting standard TB therapy; type: functional; procedure, shortened: as §3
Homo sapiens [18] = assay: Toxicity in pulmonary tuberculosis patient assessed as somnolence at 400 mg/kg, po once daily for 7 days; type: organism-based; design: dose 400 mg/kg, route oral; settings: in vivo, 168 h
[19] = test system: Mycobacterium tuberculosis; assay: Bactericidal activity against Mycobacterium tuberculosis in pulmonary tuberculosis patient assessed as reduction in sputum bacterial count at 100 […], po once daily measured after 4 days; type: functional; procedure, shortened: as §3
Homo sapiens [20] = assay: Cardiotoxicity in pulmonary tuberculosis patient assessed as increase in QT interval at 100 […], po once daily for 7 days; type: toxicity, organism-based; design: dose 100 mg/kg, route oral; settings: in vivo, 168 h
[21] = test system: Mycobacterium tuberculosis; assay: Bactericidal activity against Mycobacterium tuberculosis in pulmonary tuberculosis patient assessed as reduction in sputum bacterial count at 100 […], po once daily measured after 5 days; type: functional; procedure, shortened: as §3
[22] = test system: Mycobacterium tuberculosis; assay: Bactericidal activity against Mycobacterium tuberculosis in pulmonary tuberculosis patient assessed as reduction in sputum bacterial count at 400 mg/kg, po once daily measured on day 8 after starting standard TB therapy; type: functional; procedure, shortened: as §3
[23] = Drug uptake in pulmonary tuberculosis patient at 25 mg/kg, po once daily for 7 days by liquid chromatography-MS/MS analysis; type: ADME, organism-based; design: dose 25 mg/kg, route oral; settings: human, in vivo, read-out: Drug uptake; procedure, shortened: as §1

`COc1nc2ccc(Br)cc2cc1[C@@H](c1ccccc1)[C@@](O)(CCN(C)C)c1cccc2ccccc12` [BEDAQUILINE] gave a Tmax [1] of 4 h, an AUC at 24 h [2] of 16000 ng·h/mL and a log10CFU/ml [3] of -0.77. It also gave a log10CFU/ml [4] of -0.2, a log10CFU/ml [5] of -0.09 and a Css (Homo sapiens [6]) of 2696 ng/mL. It also gave a Cmax [7] of 1210 ng/mL, a log10CFU/ml [8] of -0.46 and an Activity (Homo sapiens [9]) of 21.4%. For the same compound, the Tmax [10] was 4 h, the Css (Homo sapiens [11]) was 165.5 ng/mL and the log10CFU/ml [12] was -0.04. For the same compound, the AUC at 24 h [13] was 64800 ng·h/mL, the Cmax [14] was 319 ng/mL and the log10CFU/ml [15] was -0.07. The log10CFU/ml [16] was -0.06, the log10CFU/ml [17] was -0.71 and the Activity (Homo sapiens [18]) was 7%. It also gave a log10CFU/ml [19] of -0.24, a Time (Homo sapiens [20]) of 7.1 ms and a log10CFU/ml [21] of -0.13. It also gave a log10CFU/ml [22] of -1.14 and a concentration at 168 h [23] of 104 ng/mL.

From ChEMBL document CHEMBL1275461, “Early bactericidal activity and pharmacokinetics of the diarylquinoline TMC207 in treatment of pulmonary tuberculosis” (Antimicrob Agents Chemother, 2008)
